Measured values: ChEMBL document CHEMBL4680093 (J Med Chem, 2016)

Columns and labels:
[1] = Cmax in mouse at 5 mg/kg, po; format: ADME, organism-based; set-up: route oral, dose 5 mg/kg; details: in vivo
[2] = In-vivo inhibition of 11beta-HSD1 activity in C57BL/6 mouse epididymal fat assessed as reduction in cortisone to-cortisol conversion at 3 mg/kg, po measured after 6 hrs by ELISA; format: functional; details: C57BL/6, Epididymal fat pad
Outline: (§1)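 Male C57BL/6 mice dosed orally once at 3, 10 or 30 mg/kg in sterile water containing 0.5% methylcellulose and 1% Tween80, then sacrificed at 2 or 6 h. Liver and epididymal fat pads incubated ex vivo in culture medium containing cortisone. Cortisol formed was measured by ELISA and reported as % inhibition versus vehicle.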

[3] = Toxicity in dog assessed as induction of abnormal changes in respiratory system up to 400 mg/kg, po; format: organism-based, Canis lupus familiaris; details: in vivo
Outline: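 Dogs fitted with telemetry were given oral doses of up to 400 mg/kg. Cardiovascular and respiratory systems were monitored for abnormal changes.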

[4] = Ratio of unbound Cmax in mouse plasma at 10 mg/kg, po measured after 2 hrs post dose to IC50 for human ERG expressed in CHO cells; format: ADME, organism-based; details: in vivo
Cytochrome P450 1A2 = biological target: T1, Cytochrome P450 1A2 (Homo sapiens, UniProt P05177); assay: Inhibition of CYP1A2 in pooled human liver microsomes using phenacetin as substrate in presence of NADPH incubated for 10 mins by LC-MS/MS analysis
T1 sequence (P05177 whole entry): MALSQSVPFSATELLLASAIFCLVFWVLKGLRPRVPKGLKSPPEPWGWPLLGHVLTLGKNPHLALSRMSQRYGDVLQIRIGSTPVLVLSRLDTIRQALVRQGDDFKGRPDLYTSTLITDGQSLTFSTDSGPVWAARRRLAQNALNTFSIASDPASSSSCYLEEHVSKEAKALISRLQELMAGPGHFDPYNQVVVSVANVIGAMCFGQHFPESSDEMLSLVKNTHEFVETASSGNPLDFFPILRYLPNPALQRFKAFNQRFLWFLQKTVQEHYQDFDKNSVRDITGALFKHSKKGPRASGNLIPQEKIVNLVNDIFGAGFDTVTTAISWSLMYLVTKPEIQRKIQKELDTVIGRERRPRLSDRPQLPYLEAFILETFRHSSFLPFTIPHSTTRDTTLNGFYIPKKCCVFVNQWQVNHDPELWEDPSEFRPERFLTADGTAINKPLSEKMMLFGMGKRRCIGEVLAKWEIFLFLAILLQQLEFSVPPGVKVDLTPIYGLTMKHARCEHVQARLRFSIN

[5] = AUC in rat at 5 mg/kg, po; format: ADME, organism-based; set-up: dose 5 mg/kg; details: in vivo
[6] = Genotoxicity in Salmonella typhimurium by reverse mutation assay; format: toxicity; details: salmonella enterica subsp. enterica serovar typhimurium
Mus musculus = assay: Toxicity in mouse assessed as induction of abnormal changes in central nervous system up to 1000 mg/kg, po; details: in vivo
[7] = Half life in dog at 0.5 mg/kg, iv; format: ADME, organism-based, Canis lupus familiaris; details: in vivo
[8] = Half life in rat at 1 mg/kg, iv; format: ADME, organism-based; details: in vivo
[9] = In-vivo inhibition of 11beta-HSD1 activity in C57BL/6 mouse liver assessed as reduction in cortisone to-cortisol conversion at 3 mg/kg, po measured after 2 hrs by ELISA; format: functional; details: C57BL/6, Liver; outline: as §1
[10] = Reduction in nonfasting blood glucose level in C57BL/6-Lep^ob (ob/ob) mouse at 20 mg/kg, po dosed once daily for 25 days and co-treated with 300 mg/kg. po QD for 25 days metformin relative to control; set-up: scale not given: the % may be the effect or the level left; details: time 25 day
[11] = Metabolic stability in mouse liver microsomes assessed as compound remaining after 30 mins; format: ADME, Microsome; details: read-out: Stabilty
[12] = biological target: T2, Mineralocorticoid receptor (Homo sapiens, UniProt P08235); assay: Agonist activity at mineralocorticoid receptor (unknown origin)
T2 sequence (P08235 whole entry): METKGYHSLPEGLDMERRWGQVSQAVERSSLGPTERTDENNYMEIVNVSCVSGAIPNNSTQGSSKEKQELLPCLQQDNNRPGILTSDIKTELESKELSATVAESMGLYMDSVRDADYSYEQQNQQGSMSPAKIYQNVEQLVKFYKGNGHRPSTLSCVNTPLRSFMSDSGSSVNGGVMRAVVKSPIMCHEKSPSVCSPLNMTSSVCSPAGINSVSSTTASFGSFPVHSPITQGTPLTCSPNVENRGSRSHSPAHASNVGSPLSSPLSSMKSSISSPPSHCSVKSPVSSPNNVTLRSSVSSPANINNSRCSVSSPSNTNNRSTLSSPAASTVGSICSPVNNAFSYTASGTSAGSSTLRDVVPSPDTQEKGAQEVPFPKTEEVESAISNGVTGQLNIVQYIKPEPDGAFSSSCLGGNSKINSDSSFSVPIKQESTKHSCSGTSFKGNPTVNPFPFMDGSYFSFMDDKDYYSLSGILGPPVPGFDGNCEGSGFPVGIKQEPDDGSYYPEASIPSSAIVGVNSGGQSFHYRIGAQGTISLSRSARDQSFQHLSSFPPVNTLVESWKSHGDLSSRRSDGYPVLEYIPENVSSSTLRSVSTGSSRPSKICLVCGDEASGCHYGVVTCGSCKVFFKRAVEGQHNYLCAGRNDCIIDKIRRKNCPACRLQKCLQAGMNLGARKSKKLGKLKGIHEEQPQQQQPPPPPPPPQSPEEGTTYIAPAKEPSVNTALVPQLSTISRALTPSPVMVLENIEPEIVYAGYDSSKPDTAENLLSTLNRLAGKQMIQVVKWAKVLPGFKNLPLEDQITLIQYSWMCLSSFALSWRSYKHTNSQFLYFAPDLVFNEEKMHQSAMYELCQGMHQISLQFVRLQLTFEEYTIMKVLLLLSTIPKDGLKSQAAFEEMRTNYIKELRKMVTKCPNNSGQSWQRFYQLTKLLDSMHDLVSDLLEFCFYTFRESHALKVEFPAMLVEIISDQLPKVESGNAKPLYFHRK

[13] = AUC in dog at 0.5 mg/kg, iv; format: ADME, organism-based, Canis lupus familiaris; set-up: dose 0.5 mg/kg; details: in vivo
[14] = biological target: 11-beta-hydroxysteroid dehydrogenase 1 (Mus musculus, UniProt P50172); assay: Inhibition of mouse 11beta-HSD1 expressed in microsomes; set-up: species or system Microsome
Sequence of 11-beta-hydroxysteroid dehydrogenase 1 (P50172 whole entry): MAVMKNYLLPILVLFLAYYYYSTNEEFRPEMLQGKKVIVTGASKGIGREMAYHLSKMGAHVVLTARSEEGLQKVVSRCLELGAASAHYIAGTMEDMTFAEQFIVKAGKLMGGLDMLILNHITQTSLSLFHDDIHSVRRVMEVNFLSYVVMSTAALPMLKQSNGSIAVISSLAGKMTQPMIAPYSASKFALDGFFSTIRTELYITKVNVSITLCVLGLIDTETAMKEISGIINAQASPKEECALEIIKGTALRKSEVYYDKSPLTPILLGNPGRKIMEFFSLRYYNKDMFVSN
Outline: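 HEK293 cell lysates (microsomal fractions) overexpressing human or mouse 11β-HSD1 were incubated with cortisone, a range of inhibitor concentrations and an NADPH regenerating system in sodium phosphate buffer at 37°C for 1 h. Cortisol in the supernatant was quantified by ELISA. Percent inhibition was fitted to a sigmoidal dose-response curve to give IC50.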

[15] = Reduction in HbA1c level in C57BL/6-Lep^ob (ob/ob) mouse at 20 mg/kg, po dosed once daily for 25 days and co-treated with 300 mg/kg. po QD for 25 days metformin relative to control; set-up: scale not given: the % may be the effect or the level left; details: time 25 day
Cytochrome P450 2C9 = Cytochrome P450 2C9 (Homo sapiens, UniProt P11712); assay: Inhibition of CYP2C9 in pooled human liver microsomes using diclofenac as substrate in presence of NADPH incubated for 10 mins by LC-MS/MS analysis
Sequence of Cytochrome P450 2C9 (P11712 whole entry): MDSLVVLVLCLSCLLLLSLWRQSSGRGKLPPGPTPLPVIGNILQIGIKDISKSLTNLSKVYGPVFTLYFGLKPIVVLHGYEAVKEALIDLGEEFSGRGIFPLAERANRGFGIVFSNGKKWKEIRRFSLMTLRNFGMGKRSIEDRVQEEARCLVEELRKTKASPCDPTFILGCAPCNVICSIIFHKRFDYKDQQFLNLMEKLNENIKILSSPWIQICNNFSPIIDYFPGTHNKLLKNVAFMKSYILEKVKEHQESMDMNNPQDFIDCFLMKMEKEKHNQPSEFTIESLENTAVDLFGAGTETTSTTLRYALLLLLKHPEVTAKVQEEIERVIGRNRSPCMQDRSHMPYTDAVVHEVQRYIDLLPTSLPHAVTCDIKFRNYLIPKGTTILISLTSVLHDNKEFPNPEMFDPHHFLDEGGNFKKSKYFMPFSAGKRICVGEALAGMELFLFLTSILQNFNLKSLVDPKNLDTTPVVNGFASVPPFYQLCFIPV

[16] = Half life in mouse at 1 mg/kg, iv; format: ADME, organism-based; details: in vivo

**Q.** Which Cmax [1] does the source give for C[C@@H]1CN(c2ccc(S(C)(=O)=O)cc2F)CCN1c1nccc(C(=O)NC2C3CC4CC2CC(O)(C4)C3)n1 (some centres undefined) here?
**A.** 2210 ng/mL

**Q.** And the inhibition in vivo at 3 mg/kg [2]?
**A.** 84%

**Q.** What about the Activity [3] of the same compound?
**A.** Non-Toxic

**Q.** What about the Ratio [4] of the same compound?
**A.** > 30

**Q.** And the IC50 (Cytochrome P450 1A2)?
**A.** > 10 µM

**Q.** And the AUC [5]?
**A.** 3390 ng·h/mL

**Q.** And the Activity [6]?
**A.** Non-Toxic

**Q.** And the Activity (Mus musculus)?
**A.** Non-Toxic

**Q.** What about the half-life [7] of the same compound?
**A.** 4.7 h

**Q.** And the half-life [8]?
**A.** 1.8 h

**Q.** And the inhibition in vivo at 3 mg/kg [9]?
**A.** 74%

**Q.** And the Activity [10]?
**A.** 33%

**Q.** What about the remaining at 0.5 h [11] of the same compound?
**A.** 98%

**Q.** What about the EC50 [12] of the same compound?
**A.** > 5 µM

**Q.** And the AUC [13]?
**A.** 1470 ng·h/mL

**Q.** And the IC50 [14]?
**A.** 0.0016 µM

**Q.** And the Activity [15]?
**A.** 1.67%

**Q.** What about the IC50 (Cytochrome P450 2C9) of the same compound?
**A.** > 10 µM

**Q.** And the half-life [16]?
**A.** 1.7 h
